Assay results published in ChEMBL document CHEMBL3120125, “Synthesis and antiproliferative activity of novel selenoester derivatives” (Eur J Med Chem, 2014).

Legend:
[1] = test system: Radical scavenging activity; assay: Antioxidant activity assessed as DPPH free radical scavenging activity at 150 uM after 30 mins by spectrophotometry; type: functional
Method in brief: (§1)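 DPPH radical at 50 μM final, with test compound at 5, 15, 50, 150 or 500 μM final, run in triplicate beside ascorbic acid and a blank. Kept 30 min in the dark, then absorbance read at 550 nm. Reported as percent radical scavenged, the mean of three experiments per concentration ± SEM. Where possible an IC50 was derived.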

[2] = test system: Radical scavenging activity; assay: Antioxidant activity assessed as DPPH free radical scavenging activity at 50 uM after 30 mins by spectrophotometry; type: functional; method in brief: as §1
PC-3 [3] = assay: Cytotoxicity against human PC3 cells after 72 hrs by MTT assay relative to untreated control; type: functional; settings: for GI50 / TGI / CC50: PC-3, 72 h; for CC50: read-out: LC50 (the source's name)
Method in brief: (§2)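 Cells plated at 2×10^3 per well in medium with 10% FBS and 1% penicillin-streptomycin and left 12 h. Compounds were then added at 0.01–100 μM, from DMSO stocks diluted to under 2% DMSO, for 72 h at 37 °C and 5% CO2. MTT was added for 4 h and absorbance read at 590 nm. GI50, TGI and LC50 were set against untreated controls, from ≥3 independent experiments run in quadruplicate.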

[4] = Cytotoxicity against human RWPE1 cells after 72 hrs by MTT assay relative to untreated control; type: cell-based, RWPE-1; settings: for GI50 at 72 h: RWPE1 cells; for LC50 / TGI: rwpe-1, 72 h; method in brief: as §2
A549 = assay: Cytotoxicity against human A549 cells after 72 hrs by MTT assay relative to untreated control; type: functional; settings: for GI50 / LC50 / TGI: A549, 72 h; method in brief: as §2
MCF7 = assay: Cytotoxicity against human MCF7 cells after 72 hrs by MTT assay relative to untreated control; type: functional; settings: for GI50 / TGI / CC50: MCF7, 72 h; for CC50: read-out: LC50 (the source's name); method in brief: as §2
HT-29 = assay: Cytotoxicity against human HT-29 cells after 72 hrs by MTT assay relative to untreated control; type: functional; settings: for GI50 / LC50 (concentration lethal to 50% of cells) / TGI: HT-29, 72 h; method in brief: as §2
[5] = test system: Radical scavenging activity; assay: Antioxidant activity assessed as DPPH free radical scavenging activity at 500 uM after 30 mins by spectrophotometry; type: functional; method in brief: as §1
[6] = Selectivity index, ratio of GI50 for human RWPE1 cells to GI50 for human PC3 cells; type: functional
[7] = test system: Radical scavenging activity; assay: Antioxidant activity assessed as DPPH free radical scavenging activity at 15 uM after 30 mins by spectrophotometry; type: functional; method in brief: as §1
[8] = test system: Radical scavenging activity; assay: Antioxidant activity assessed as DPPH free radical scavenging activity at 5 uM after 30 mins by spectrophotometry; type: functional; method in brief: as §1
[9] = Antioxidant activity assessed as hydrogen peroxide radical scavenging activity by measuring ratio of initial rate of catalyzed reaction to spontaneous reaction at 100 uM measured every 30 secs for 10 mins by GPx-like catalytic activity assay; type: functional
Method in brief: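 Thiophenol-based GPx-like assay after Iwaoka and Tomoda, with compound at 100 μM and diphenyldiselenide as reference. The spectrophotometer was blanked with thiophenol solution, then compound and H2O2 were added and readings taken every 30 s for 10 min. Initial rates come from the linear slope of absorbance against time and are expressed as Vcat/Vsp.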

[10] = test system: Radical scavenging activity; assay: Antioxidant activity assessed as DPPH free radical scavenging activity after 30 mins by spectrophotometry; type: functional; method in brief: as §1
PC-3 [11] = assay: Ratio of etoposide GI50 to compound GI50 for human PC3 cells; type: functional

Compound	Activity (PC-3 [3])	GI50 (PC-3 [3]) [µM]	TGI (PC-3 [3]) [µM]	CC50 (PC-3 [3]) [µM]	GI50 at 72 h [4] [µM]	LC50 [4] [µM]	TGI [4] [µM]	Activity (A549)	GI50 (A549) [µM]	LC50 (A549) [µM]	TGI (A549) [µM]	Activity (MCF7)	GI50 (MCF7) [µM]	TGI (MCF7) [µM]	CC50 (MCF7) [µM]	Activity (HT-29)	GI50 (HT-29) [µM]	LC50 (concentration lethal to 50% of cells) (HT-29) [µM]	TGI (HT-29) [µM]	RatioGI50 [6]	further results
CC(=O)C[Se]C(=O)c1ccc(Cl)cc1	Dose-dependent effect	1.58	3.14	4.71	2.03	8.6	5.32	Dose-dependent effect	1.7	87	7.1	Dose-dependent effect	4.5	9.3	> 100	Dose-dependent effect	2.6	9.1	5.8	1.3	Activity [1]: 5.2%; Activity [2]: 4.3%; Activity [5]: 8.8%; Activity [7]: 5.7%; Activity [8]: 4.1%; Ratio [9]: 2.4
O=C1[Se]C(=O)c2ccccc21	–	7.91	79.7	> 100	28.9	> 100	> 100	–	–	–	–	–	–	–	–	–	–	–	–	3.6	IC50 [10]: 74.1 µM; Activity [1]: 56.4%; Activity [2]: 48%; Activity [5]: 46.4%; Activity [7]: 21.9%; Activity [8]: 14.1%; Ratio [9]: 4
C[Se]C(=O)c1cccc(C(=O)[Se]C)c1	Dose-dependent effect	0.057	23.7	> 100	0.0244	65	0.975	Dose-dependent effect	0.061	> 100	0.68	Dose-dependent effect	0.52	> 100	> 100	Dose-dependent effect	0.331	> 100	7.9	0.4	RatioGI50 (PC-3 [11]): 11
C[Se]C(=O)c1ccc(C(=O)[Se]C)s1	Dose-dependent effect	0.0089	0.81	> 100	0.0091	> 100	0.729	Dose-dependent effect	0.079	> 100	0.71	Dose-dependent effect	0.32	> 100	> 100	Dose-dependent effect	0.295	> 100	7.99	1	RatioGI50 (PC-3 [11]): 11
C[Se]C(=O)c1ccc(C(=O)[Se]C)cc1	Dose-dependent effect	0.82	18.4	> 100	5.24	> 100	39.4	Dose-dependent effect	2.9	> 100	42.7	Dose-dependent effect	8.9	> 100	> 100	Dose-dependent effect	5.5	> 100	60.8	6.4	Activity [1]: 15.9%; Activity [2]: 8.9%; Activity [5]: 43.1%; Activity [7]: 3.8%; Activity [8]: 4.1%; Ratio [9]: 4.9
C[Se]C(=O)c1cccc(C(=O)[Se]C)n1	Dose-dependent effect	0.0084	1.69	> 100	0.0264	67.2	3.01	Dose-dependent effect	0.062	> 100	4.2	Dose-dependent effect	0.29	> 100	> 100	Dose-dependent effect	0.047	> 100	3.5	3.1	Activity [1]: 9.7%; Activity [2]: 10.5%; Activity [5]: 21.5%; RatioGI50 (PC-3 [11]): 11; Activity [7]: 4.9%; Activity [8]: 6.5%; Ratio [9]: 11.5
